High-throughput results (PubChem BioAssay)
Sampled rows, rich in hits. Any-hit rate of the full collection: about 3.7%.
KCNQ1 inh: inhibitors of human KCNQ1 channel, primary screen, cell-based, thallium flux, high-throughput; Potassium voltage-gated channel subfamily KQT member 1 (Homo sapiens), P51787; CHO-K1 KCNQ1, FluxOR thallium flux fluorescence; hits give high values; B-score at 10 µM; 1.3% of 310,000 active;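 active means compounds whose thallium flux B-score, printed positive for inhibition, exceeds three library SD while starting fluorescence stays within three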;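 further: channel opened by potassium depolarization with thallium stimulus after 20 min compound exposure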
hERG protect: hERG rescue from dofetilide block, primary screen, cell-based, CHO-hERG, FluxOR thallium flux, dofetilide IC70; dofetilide IC70 present; activation (rescue from dofetilide block), less the hit threshold, % at 10 µM; 0.51% of 310,000 active;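 active means activation above the mean of controls blocked by dofetilide plus 5 SD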;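 further: thallium influx through hERG after potassium depolarization seen as dye fluorescence rise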
KCNK3 block: human KCNK3 channel inhibitors, primary screen, CHO cells, FluxOR thallium flux, B-score; AID 602410, 2012; 0.84% of 340,000 active; B-score at 10 µM; FluxOR fluorescence; hits give low values;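 active means B-score under library mean minus 4 SD, starting fluorescence ratio at most library mean plus 5 SD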;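 further: more negative B-score means stronger inhibition of thallium flux through KCNK3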
KCNK9 inh: KCNK9 potassium channel inhibitors, primary screen, HEK293 cells, thallium flux | Potassium channel subfamily K member 9 (Homo sapiens), Q9NPC2 | FluxOR thallium flux fluorescence; hits give low values | B-score at 10 µM | 1.2% of 310,000 active | AID 488922, 2010;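 active means ratio B-score over 3 SD below the library mean, with starting fluorescence within 5 SD of its mean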;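 further: negative B-score means less thallium flux so channel inhibition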
KCNQ1 pot: potentiators or activators of KCNQ1 channel, primary screen, cell-based, thallium flux, high-throughput | Potassium voltage-gated channel subfamily KQT member 1 (Homo sapiens), P51787 | CHO-K1 KCNQ1, thallium flux FluxOR fluorescence; hits give high values | B-score at 10 µM | 0.35% of 310,000 active | AID 2648, 2010;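 active means fluorescence ratio B-score, a plate-corrected score, at least three library SD, with initial intensity B-score within 5 SD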
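Assay system: CHO-K1 cells stably expressing KCNQ1; Medium: assay buffer with matched DMSO; Also added: K+/Tl+ depolarizing stimulus; Dosing: single dose; Timing: dye 90 min, compound 20 min, room temperature; Measured by: kinetic FluxOR thallium fluorescence, 10-s 1-Hz baseline, 110-s post-stimulus read; Read-out: peak-minus-minimum fluorescence over initial fluorescence, negative-control normalized, B-scored.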
Kir21 block: inhibitors of mouse Kir2.1 inward-rectifier potassium channel. 0.85% of 310,000 active. HEK293-Kir2.1, FluxOR thallium flux fluorescence; hits give low values. B-score at 10 µM. Inward rectifier potassium channel 2 (Mus musculus), P35561;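 active means fluorescence ratio B-score at or below minus 3 SD of library scores, with starting-brightness B-score within 2 SD, cut at about -4.2 in these data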;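 further: channel flux triggered by added potassium and thallium sulfate stimulus; B-score of peak minus minimum fluorescence over baseline after thallium stimulus; more negative B-score means stronger Kir2.1 block with less thallium influx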
Target sequence (P35561 whole entry, looked up): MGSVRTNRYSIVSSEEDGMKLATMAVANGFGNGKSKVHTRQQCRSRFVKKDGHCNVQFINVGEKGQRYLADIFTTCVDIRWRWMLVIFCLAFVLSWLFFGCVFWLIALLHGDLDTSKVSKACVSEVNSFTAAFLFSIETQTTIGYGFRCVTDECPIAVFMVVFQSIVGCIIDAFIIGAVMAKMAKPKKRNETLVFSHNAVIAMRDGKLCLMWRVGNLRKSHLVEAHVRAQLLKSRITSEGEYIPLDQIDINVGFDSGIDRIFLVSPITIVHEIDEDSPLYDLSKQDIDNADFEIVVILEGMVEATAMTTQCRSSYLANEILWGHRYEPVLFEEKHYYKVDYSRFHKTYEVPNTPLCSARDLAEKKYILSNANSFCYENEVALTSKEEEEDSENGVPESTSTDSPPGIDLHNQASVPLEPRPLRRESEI
KCNQ1 inh valid: KCNQ1 potassium channel inhibitors, confirmation, cell-based, Tl flux, duplicate. shares compounds with KCNQ1 inh. KCNQ1 cell line, FluxOR thallium flux fluorescence. inhibition, % at 10 µM. 93% of 1,600 active;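 active means primary screen active, with duplicate mean exceeding buffer control mean plus 3 SD of buffer wells, cut at about 28% in these data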;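 further: 0% = buffer control ratio and 100% = XE991 inhibitor control ratio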
CHO Tl flux: thallium flux effects in parental CHO cells, counter-screen for KCNQ1 inhibitor project, cell-based, Tl flux; shares compounds with KCNQ1 inh; parental CHO-K1, FluxOR thallium flux fluorescence ratio; hits give low values; zero means no signal rise above baseline; fluorescence ratio (Tl flux) at 10 µM; 21% of 1,600 active; AID 588366, 2011;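 active means mean of duplicate thallium-flux fluorescence ratios in parental host cells more than 5 SD below the buffer control mean, cut at about 0.38 in these data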;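 further: ratio is peak minus minimum fluorescence divided by baseline fluorescence; actives read low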
KCNQ1 ephys val: KCNQ1 channel inhibitors, confirmation, orthogonal assay, cell-based, automated electrophysiology. AID 624120, 2012. calls only at 10 µM. 20% of 490 active. shares compounds with KCNQ1 inh. KCNQ1-CHO cells, automated patch clamp current;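 active means KCNQ1 current drop exceeding 3 SD of negative control wells, seen in both duplicate runs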;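 further: steady state current during a 2 s step from -80 to +40 mV; negative values mean current inhibition and positive values mean potentiation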
KCNQ2 spec: KCNQ2 channel inhibition, selectivity assay for KCNQ1 inhibitor project, cell-based | shares compounds with KCNQ1 inh | KCNQ2 cells, FluxOR thallium flux fluorescence | inhibition, % at 10 µM | 71% of 1,600 active | AID 651746, 2012;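 active means mean percent inhibition of the KCNQ2 thallium signal more than 5 SD above the buffer-only control wells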;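 further: KCNQ2 expressed in CHO cells; 0% = buffer control wells and 100% = XE-991 inhibitor control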
KCNQ1-KCNE1 inh: KCNQ1/KCNE1 channel inhibition, selectivity assay for KCNQ1 inhibitor project, CHO-K1 cells, thallium flux, FluxOR | shares compounds with KCNQ1 inh | FluxOR thallium flux fluorescence | inhibition, % at 10 µM | 77% of 1,600 active;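 active means mean percent inhibition of duplicate wells above the buffer-only control mean plus 3 SD of those controls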;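 further: 0% = buffer only wells and 100% = XE-991 inhibitor control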
An asterisk follows results filed as active; i = inactive; x = not tested or not shown; + = active, no number.

SMILES	KCNQ1 inh	hERG protect	KCNK3 block	KCNK9 inh	KCNQ1 pot	Kir21 block	KCNQ1 inh valid	CHO Tl flux	KCNQ2 spec	KCNQ1-KCNE1 inh	others
Cc1ccc(OCCCCn2cnc3ccccc32)c(C)c1	9*	-11	i	i	i	-1.1	116*	0.51	74%*	82%*	KCNQ1 ephys val=i
COc1ccc(Nc2ccccc2NC(=O)c2ccccc2Br)cc1	11*	-8	i	i	i	-1.3	89*	0.44	94%*	90%*
COc1ccc(CCNc2ncnc3sc(C)cc23)cc1OC	11*	-19	i	i	i	-6.2*	133*	0.44	80%*	82%*	KCNQ1 ephys val=i
CN(CC(=O)Nc1cccc(F)c1)C(=O)c1cn(-c2ccccc2)nc1-c1cccs1	8*	-11	i	i	i	-0.06	79*	0.49	83%*	108%*
CCCCOc1ccc(Br)cc1CSC(=N)N	7*	-15	i	i	i	-7.5*	90*	0.43	60%*	i	KCNQ1 ephys val=+
CCn1c(CNc2ccc(F)cc2)nnc1SCC(=O)Nc1ccc(OC)cc1	i	-6	i	i	i	1.9	x	x	x	x
COC(=O)c1c(NC(=O)CCc2ccc(C)o2)sc(C)c1C	i	-12	i	i	i	-0.49	x	x	x	x
O=C(NCc1ccccc1)c1cccc(COc2cccc(Cl)c2)c1	8*	-20	-11*	i	i	0.86	126*	0.35*	95%*	156%*
CC(C)(C)c1ccc(C2=CSC3=NCCN23)cc1	7*	-2	i	i	i	-1.6	43*	0.46	i	46%*
COc1cc(S(=O)(=O)N(C)C2CCCCC2)c(C)cc1C	i	-9	i	i	i	-0.64	x	x	x	x
Cc1nn(-c2ccccc2)c(N)c1-c1ccccc1	i	-5	i	i	i	-1.1	x	x	x	x
CN1C2CCC1/C(=C/c1cccn1C)C(=O)/C2=C\c1cccn1C	17*	-46	i	i	i	-17	+	0.14*	i	i
CCOC(=O)c1c(C)nc(C(Cl)(Cl)Cl)nc1N	8*	-14	i	i	i	-1.2	86*	0.43	i	88%*
CCc1ccc(CNC(=O)C2CCC(=O)N(CCc3ccc(Cl)cc3)C2)nc1 (centres undefined)	i	-9	i	i	i	-0.82	x	x	x	x
O=C(c1cc2ccccc2o1)N(Cc1ccco1)Cc1cccs1	7*	-20	i	i	i	0.68	120*	0.36*	91%*	190%*
S=C(NCc1ccccc1)Nc1ccc(Oc2ccccc2)cc1	7*	-4	i	i	i	-0.1	94*	0.43	74%*	49%*	KCNQ1 ephys val=i
CN(CCCN1CCOCC1)C(=O)c1cc(COc2c(F)cccc2F)on1	i	-6	i	i	i	-0.97	x	x	x	x
CCC1(CC)Cc2ccccc2-c2nc(-c3ccccc3)oc(=O)c21	7*	-12	i	i	i	0.09	60*	0.45	103%*	91%*
CCN(CC)C(=O)C1c2ccccc2Oc2ccccc21	16*	-23	i	i	i	-14	0	0.48	77%*	71%*
O=C(O)CCCC1(C(=O)O)CCCC1	x	x	i	x	x	x	x	x	x	x
Cc1ccc(NC(=O)C2CCN(S(=O)(=O)c3ccc4c(c3)NC(=O)C(C)S4)CC2)cc1C (centres undefined)	8*	-10	i	i	i	0.66	138*	0.48	117%*	128%*	KCNQ1 ephys val=i
FC(F)(F)c1nnc(-c2ccccc2)nc1Sc1ccccc1	i	-4	i	i	i	-0.76	x	x	x	x
Cc1ccc(CSc2ccc(S(=O)(=O)N3CCCC3)cn2)cc1	x	x	i	x	x	x	x	x	x	x
Cc1cc(C)c(N2CCN(S(=O)(=O)N3CCCCCC3)CC2)c(C)c1	7*	-13	i	i	i	-0.51	126*	0.44	115%*	118%*
CC(C)(Cc1ccc(O)cc1)NC(=O)SCc1ccccc1	7*	-10	i	i	i	-1.1	50*	0.5	i	78%*
SMILES	KCNQ1 inh	hERG protect	KCNK3 block	KCNK9 inh	KCNQ1 pot	Kir21 block	KCNQ1 inh valid	CHO Tl flux	KCNQ2 spec	KCNQ1-KCNE1 inh	others
S=C(NCCNC(=S)Nc1ccccc1Cl)Nc1ccccc1Cl	7*	-5	i	i	i	0.5	62*	0.59	82%*	i
CSc1cccc(CN2CCCC(CO)(Cc3cccc(Cl)c3)C2)c1 (centres undefined)	7*	-18	i	i	i	-1.2	56*	0.41	101%*	86%*
CC1(C2CC2)NC(=O)N(CC(=O)Nc2ccccc2F)C1=O (centres undefined)	x	x	i	x	x	x	x	x	x	x
CC(C)CC(=O)Nc1ccc(-c2nc3ccccc3c(=O)[nH]2)cc1	i	-10	i	i	i	-2.7	x	x	x	x
COc1cccc(NC(=O)COc2cc(O)c3c(c2)OC(C)(C)CC3=O)c1	7*	-13	i	i	i	0.82	49*	0.44	78%*	70%*
COc1ccc(S(=O)(=O)N2CCc3ccccc32)cc1C(=O)NCc1ccco1	x	x	i	x	x	x	x	x	x	x
CCO[C@H]1OC(C(=O)NCc2ccccc2)=C[C@@H](C(C)(C)C)[C@@H]1CCCO	i	-4	i	i	i	0.14	x	x	x	x
